Compound activity deposited in PubChem BioAssay by several laboratories.
Shown are actives, neighbours in structure and some others; about 2.1% of the full set was active somewhere.
CRFR2-BP ag: agonists of human CRF-binding protein/CRF-R2 receptor complex; HEK293 CRF-R2/CRF-BP, calcium dye fluorescence (FLIPR); percent of saturating CRF peptide response; activation, % at 13.2 µM; 0.46% of 350,000 active;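 active = activation of at least 50%, plus an integration ratio under a set limit after plate pattern correction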;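 also: plate controls were neutral control wells without compound for no effect and CRF at EC100 for full effect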
CRFBP-R2 block: CRF-BP/CRF-R2 complex antagonism. inhibition, % at 11.8 µM. HEK293 CRF-R2/CRF-BP, CRF-induced calcium fluorescence. 0.59% of 350,000 active;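 active = inhibition of the ligand-induced calcium signal above about 50% at the single tested concentration, limit read from the data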
hiPSC survival: increases survival of single human iPS cells. hiPSC single-cell survival, ATPlite luminescence; 100% = ROCK inhibitor wells, 0% = DMSO. AID 602274. 0.044% of 360,000 active. survival enhancement, % at 20 µM; in the data active = survival enhancement above about 18%;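 also: cells exposed to compounds for 16 hours before the ATP read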
UCH37 DUB inh: blocks the human deubiquitinase UCH37. Q9Y5K5. purified proteasome/UCH37, Ub-AMC cleavage fluorescence. inhibition, % (test concentration not listed). 0.33% of 330,000 active. AID 588478;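 active = mean inhibition over replicate wells above about 20%, limit read from the data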;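 also: 0% = compound-free wells with enzyme and 100% = wells lacking proteasome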
Target sequence (Q9Y5K5 whole entry, looked up): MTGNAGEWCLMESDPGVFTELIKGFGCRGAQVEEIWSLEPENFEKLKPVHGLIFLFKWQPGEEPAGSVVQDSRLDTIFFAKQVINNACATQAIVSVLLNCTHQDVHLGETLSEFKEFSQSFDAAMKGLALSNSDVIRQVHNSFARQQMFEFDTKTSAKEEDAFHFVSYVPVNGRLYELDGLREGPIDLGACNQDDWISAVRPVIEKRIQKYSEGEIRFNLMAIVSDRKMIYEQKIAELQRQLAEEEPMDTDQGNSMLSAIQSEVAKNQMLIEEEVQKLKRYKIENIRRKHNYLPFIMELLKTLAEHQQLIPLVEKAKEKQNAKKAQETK
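assay system = human UCH37 enzyme supplied as purified proteasome complex | amount = proteasome at 0.15 nM in the dispensed enzyme solution | schedule = 30 min compound-proteasome preincubation then 25 min substrate reaction, room temperature | measured by = fluorescence, ex 355 nm, em 460 nm | benchmarks = no-proteasome wells (full inhibition) and compound-free wells (no inhibition)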
H9c2 protect: modulators protecting cardiomyocytes from myocardial damage; H9c2 cardiomyocytes, H2O2 injury protection, ATPLite, 2 h; protection from H2O2 cell death, % at 20 µM; 0.63% of 360,000 active; AID 588492;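 active = compounds giving at least 50% protection of heart cells from peroxide-induced death in the single-dose screen, raw or plate-pattern-corrected value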;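 also: 0% = DMSO wells with peroxide and 100% = DMSO wells without peroxide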
beta cell repl: inducers of beta-cell replication in MIN6 cells. MIN6 cells proliferation, ATPlite luminescence, 48 h; cells starved in 0.2% serum; 100% = growth in 10% serum. proliferation, % at 10 µM. 0.29% of 330,000 active;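 active = compounds whose signal lies at least 3.5 SD above the mean of all wells on their plate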;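 also: 0% = DMSO-treated cells in low-serum medium and 100% = 10% serum control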
Active calls of the source: *; . = not tested or not shown.

SMILES	CRFR2-BP ag	CRFBP-R2 block	hiPSC survival	UCH37 DUB inh	H9c2 protect	beta cell repl
O=CNc1cc(-c2ccccc2)cn2c(-c3ccc(F)c(Cl)c3)cnc12	.	.	-1	.	6	.
Cc1cc(/C=C2\C(=N)N3C(SCc4ccccc4)=NSC3=NC2=O)c(C)n1Cc1ccccc1	7	4	-1	-383	-10	-4
Cc1ccccc1C(=O)N1c2ccccc2OCC1C(C)(C)C (stereo unspecified)	2	-59	2	5	-6	6
Cc1ccc(/C=C2\SC(=S)N(CCCC(=O)NNC(=O)c3ccccc3O)C2=O)cc1	-1	-17	0	.	55*	-2
CCOc1ccc(C(=O)c2cccs2)cc1	-1	51*	0	2	-13	-1
CC(=O)NC(Cc1ccc(C)cc1)C(=O)NC1CCN(c2ncccc2[N+](=O)[O-])CC1 (stereo unspecified)	-3	60*	0	5	11	0
COc1cc(-c2cc(NC(C)=O)c3ncc(-c4ccc(F)cc4)n3c2)cc(OC)c1OC	.	.	-2	.	54*	.
O=C(CNC(=O)c1ccc(Br)cc1)NN=Cc1ccc[nH]1	.	.	.	1	.	.
c1ccc(Oc2cccc(OCCCCSc3ncccn3)c2)cc1	51*	-74	2	1	-10	-3
O=C1NC(=Nc2ccccc2)c2c1cccc2[N+](=O)[O-]	-1	-4	0	7	5	0.0*
CCN1CCN(C(=O)Cn2c(=O)sc3ccccc32)CC1	0	-12	3	0	6	-2
COc1ccc2nc3cc(Cl)ccc3c(Nc3cc(CN4CCCC4)c(O)c(CN4CCCC4)c3)c2n1	.	.	-4	2	50*	-8
Cc1cccc(N2CC(O)(c3cccs3)[N+]3=C2CCCC3)c1 (stereo unspecified)	2	94*	-1	4	-6	-3
Cc1cc(C)c2c(c1)/C(=N/NC(=O)c1ccc(O)cc1)CCC2	0	1	3	.	31	-1
O=C(c1cccc(S(=O)(=O)N2CCOCC2)c1)N(Cc1ccc(F)cc1)Cc1ccco1	-1	55*	-1	3	11	0
Cc1ccc(/C=N/n2c(-c3cccc(Cl)c3)n[nH]c2=S)o1	0	83*	0	.	-2	-5
Cc1ccc(C(C)(C)C)cc1S(=O)(=O)Nc1nc2ccccc2nc1Cl	12	64*	-1	-6	-7	-4
CC1CCCC(C)N1N=Cc1cccc([N+](=O)[O-])c1 (stereo unspecified)	.	.	.	0	.	.
Cc1ccc([C@@H]2C[C@H]3[C@@H](CN2S(=O)(=O)c2ccc(Cl)cc2)C(=O)C[C@@H](c2ccc(C)cc2)N3S(=O)(=O)c2ccc(Cl)cc2)cc1	0	-9	28*	.	-8	.
Cc1ccc(-c2n[nH]c(=S)n2N=Cc2cc3c(cc2[N+](=O)[O-])OCO3)cc1	.	.	.	2	.	.
COc1cccc(NC(=O)CN(C)C(=O)Cn2[nH]c(=O)c3ccccc3c2=O)c1	-1	0	0	-1	40	4
C/C(C=NN1CCN(c2ccccc2)CC1)=C\c1ccco1	.	.	.	2	.	.
CCOc1cc2c(cc1/C=C/c1noc(C)c1[N+](=O)[O-])OC(C)C2 (stereo unspecified)	193*	-218	0	.	-5	-2
CCOc1cc(C)ccc1OCc1nnc(SCC(=O)c2cccc([N+](=O)[O-])c2)n1C	-1	56*	-1	-1	10	-5
COc1ccc2cc(C=NO)c(Cl)nc2c1	.	.	.	-12	.	.
SMILES	CRFR2-BP ag	CRFBP-R2 block	hiPSC survival	UCH37 DUB inh	H9c2 protect	beta cell repl
COc1ccc(CN2C(=O)c3ccccc3C(C=NOCc3ccc(C)cc3)C2=O)cc1 (stereo unspecified)	.	.	.	-27	.	.
CS(=O)(=O)c1ccc(-c2cnc3c(NC=O)cc(-c4ccsc4)cn23)cc1	.	.	-3	.	81*	.
COc1ccc2[nH]c(=O)c(-c3nnn(-c4ccc(F)cc4)n3)cc2c1	15	3	0	-2	56*	0
COc1cc(/C=N/NC(=O)C(NC(=O)c2ccccc2)c2n[nH]c(=O)c3ccccc23)ccc1OCC(N)=O (stereo unspecified)	-1	6	0	.	18	-1
CCOc1ccc(C=NNC(=O)CN2CCSCC2)cc1	.	.	.	6	.	.
O=C(CC(c1ccccc1)c1ccccc1)Nc1ccc(Cl)cn1	5	-6	-6	34*	-8	-4
O=C(O)c1ccc(NN=Cc2ccc(F)c(F)c2)cc1	.	.	.	20	.	.
